Screening results: PubChem, several laboratories
In the library only some 2.1% were active in any assay of this set; here they are far more common.
SMARCA2 act: SMARCA2 function activation, primary screen | hit rate 1% among 370,000 | activation, % at 9.1 µM | MG213 cells, MMTV-luciferase reporter, dexamethasone, overnight; in the data active = activation above about 7.8%;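 also: 0% = vehicle wells and 100% = reference activator wells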
CFTR F508del cor: CFTR F508del correction in bronchial cells; CFBE cells, YFP halide quenching; stimulated with forskolin plus potentiator P3; % fluorescence drop versus neutral controls; activity (quench increase), % at 7.58 µM; hit rate 0.36% among 350,000;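 active = mean added fluorescence quench of at least 8% versus neutral control, with both replicates also reaching 8%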;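 also: cells transiently co-express mutant CFTR-F508del with the halide-sensitive YFP; corrector assay measuring rescue of mutant channel to the surface after 24 h compound exposure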
MC4R barr agon: human MC4R agonism via beta-arrestin | U2OS MC4R beta-arrestin complementation, luminescence; percent of melanotan II response, DMSO zero | activation, % at 8.9 µM | hit rate 0.98% among 360,000 | AID 540308;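 active = activation above a per-plate cutoff, the mean activation of sample wells on that plate plus 3 SD, cut at about 8% in these data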
Target sequence (P32245 whole entry, looked up): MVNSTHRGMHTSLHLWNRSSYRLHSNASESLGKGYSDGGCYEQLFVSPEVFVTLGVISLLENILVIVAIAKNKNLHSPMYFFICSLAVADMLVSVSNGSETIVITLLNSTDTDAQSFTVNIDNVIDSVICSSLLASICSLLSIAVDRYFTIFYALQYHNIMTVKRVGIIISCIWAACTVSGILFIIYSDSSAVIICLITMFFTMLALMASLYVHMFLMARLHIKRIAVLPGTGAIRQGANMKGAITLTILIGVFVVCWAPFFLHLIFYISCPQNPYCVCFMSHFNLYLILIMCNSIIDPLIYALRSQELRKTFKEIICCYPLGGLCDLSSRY
MC4R antagonist: human MC4R antagonism in cAMP assay | MC4R-expressing cells, MTII-stimulated cAMP, LANCE TR-FRET | inhibition, % at 6.5 µM | hit rate 0.48% among 360,000 | AID 540295;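 active = inhibition above its plate's cutoff, the mean of tested wells on that plate plus 3 SD, cut at about 29% in these data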;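 also: 0% = Melanotan II alone and 100% = Melanotan II plus saturating MCL0020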
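System: U2OS-MC4R stable cell line; Technique: Eu-cAMP/anti-cAMP TR-FRET, emission 671 nm; Repeats: single well per compound; Also added: Melanotan II; Dosing: one concentration, 6.5 µM nominal; Schedule: 30-min compound, 1-h challenge, 1-h detection, room temperature.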
SMARCA2 conf: SMARCA2 activation, confirmation screen | shares compounds with SMARCA2 act | MG213 cells, MMTV-luciferase with dexamethasone, luminescence, overnight; MG213 cells expressing E1A, Rb sequestered; DMSO wells 0%, reference activator 100% | activation, % at 9.1 µM | hit rate 30% among 3,500;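 active = activation above its plate's cutoff, the mean activation of tested wells plus 3 SD, cut at about 7.9% in these data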
VP16 Luc act: GAL4-VP16 reporter activation counter-screen. HEK293 GAL4-VP16 pG5luc reporter, luciferase luminescence; scaled: DMSO wells 0%, SAHA wells 100%. shares compounds with SMARCA2 act. hit rate 41% among 3,500. activation, % at 9.1 µM;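 active = activation above the solvent-only control well mean plus 3 SD, averaged across control plates, cut at about 5.2% in these data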
* marks the source's active call; other numbers are inactive results.

Results for O=C(Nc1nc2ccccc2[nH]1)C1CCC1 ?
SMARCA2 act: 8.9*; CFTR F508del cor: 3; MC4R barr agon: -2; MC4R antagonist: -2; SMARCA2 conf: 3; VP16 Luc act: 8.7*

What do the screens show for `Cc1cc(NC(=O)C(C)C)ncc1NC(=O)c1ccco1`?
SMARCA2 act: -3; CFTR F508del cor: -1; MC4R barr agon: -1; MC4R antagonist: 3

How did CCOc1ccc(N(CC)C(=O)COc2cc(=O)n(CC)c3ccccc23)cc1 do in these assays?
SMARCA2 act: -2; MC4R barr agon: -1; MC4R antagonist: -6

Results for COc1cc(/C=C(\C#N)C(=O)Nc2ccccc2)ccc1OCCN1CCOCC1 ?
SMARCA2 act: 8.5*; CFTR F508del cor: -1; MC4R barr agon: -1; MC4R antagonist: -5; SMARCA2 conf: 5; VP16 Luc act: 6.0*

Results for O=C(Cc1ccc(Cl)c(Cl)c1)OCC(=O)c1ccc[nH]1 ?
SMARCA2 act: 2; MC4R barr agon: 7; MC4R antagonist: -5

How did COc1ccc(NC(=O)N(C)C[C@@H]2Oc3ccc(N(C)C)cc3CC(=O)N([C@@H](C)CO)C[C@@H]2C)cc1 do in these assays?
CFTR F508del cor: 0

How did CC1=C(C(=O)Nc2ccccn2)C(c2ccccc2)n2ncnc2N1 (configuration not stated) do in these assays?
SMARCA2 act: 3; MC4R barr agon: -1; MC4R antagonist: 1

What do the screens show for `O=C(N/N=C/c1ccc2c(c1)OCO2)c1ccc2c(c1)OCCO2`?
SMARCA2 act: 10*; MC4R barr agon: 2; MC4R antagonist: 12; SMARCA2 conf: 4; VP16 Luc act: 5

What do the screens show for `COCC(=O)N(C)C[C@H]1Oc2cc(C#Cc3ccccc3)ccc2S(=O)(=O)N([C@H](C)CO)C[C@@H]1C`?
CFTR F508del cor: 2

What do the screens show for `CCNC(=O)C[C@H]1CC[C@@H]2[C@@H](COc3ccc(NC(=O)C4CCCCC4)cc3C(=O)N2C)O1`?
CFTR F508del cor: -3

What do the screens show for `Cc1ccc(NC(=S)N(CCCN2CCCC(C)C2)Cc2ccco2)cc1C` (configuration not stated)?
SMARCA2 act: 9.2*; CFTR F508del cor: 8; MC4R barr agon: 2; MC4R antagonist: -1; SMARCA2 conf: -1; VP16 Luc act: 1

What do the screens show for `C[C@H]1CN([C@@H](C)CO)C(=O)c2cc(NC(=O)CCCCCC(=O)Nc3ccccc3N)ccc2O[C@H]1CN(C)CC1CCCCC1`?
CFTR F508del cor: -2

How did O=C(NC1CCCCCC1)c1cc2ccccc2oc1=O do in these assays?
SMARCA2 act: 8.9*; CFTR F508del cor: 0; MC4R barr agon: 3; MC4R antagonist: 13; SMARCA2 conf: 6; VP16 Luc act: 12*

What do the screens show for `Cc1cc(NC(=O)c2ccccc2)sc1C`?
SMARCA2 act: 19*; MC4R barr agon: -1; MC4R antagonist: 4; SMARCA2 conf: 8; VP16 Luc act: 8.6*

How did CCOC(=O)c1c(C)[nH]c(C)c1S(=O)(=O)NCCc1ccc(SC)cc1 do in these assays?
SMARCA2 act: 12*; CFTR F508del cor: -3; MC4R barr agon: -2; MC4R antagonist: 4; SMARCA2 conf: -1; VP16 Luc act: 1

How did C(=C\c1nc(-c2ccccc2)no1)/c1ccccc1 do in these assays?
SMARCA2 act: 8.9*; CFTR F508del cor: -2; MC4R barr agon: 0; MC4R antagonist: 7; SMARCA2 conf: 9.3*; VP16 Luc act: 9.1*

How did O=C1OC(/C(=C\Nc2cc(Cl)ccc2O)[N+](=O)[O-])c2ccccc21 (configuration not stated) do in these assays?
SMARCA2 act: 33*; CFTR F508del cor: -1; MC4R barr agon: -1; MC4R antagonist: -8; SMARCA2 conf: 5; VP16 Luc act: -1

What do the screens show for `COc1cccc(NC(=O)c2cc(-c3ccncc3)nc3c(C)cc(C)cc23)c1`?
SMARCA2 act: 0; CFTR F508del cor: -6; MC4R barr agon: 2; MC4R antagonist: 2
